Assay outcomes (PubChem BioAssay)
The list is not random: actives were taken first. Their share in the collection is about 2.2%.
MCL1 BIM primary: MCL1-BIM-BH3 interaction inhibition (human); 320,000 tested, 0.68% active; inhibition, % at 10.9 µM; Q07820; GST-MCL1 / FITC-Bim-BH3 fluorescence polarization;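 active = inhibition above the mean inhibition of all tested compounds plus 3 SD, set per campaign, cut at about 40% in these data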;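 note: 0% = DMSO wells and 100% = unlabeled Bim-BH3 peptide control; higher means more loss of mP so more displacement of Bim peptide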
Mcl1 Noxa PPI: disrupts binding of human Mcl-1 to Noxa peptide. TR-FRET Mcl-1/Noxa peptide binding, 2 h. inhibition, % at 21.7 µM. 220,000 tested, 1.5% active. AID 1022;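 active = compounds that cut the protein-peptide binding signal by more than 50% relative to plate controls in a single-dose test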;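 note: His-tagged Mcl-1 with rhodamine Noxa BH3 peptide and terbium anti-His antibody; 0% = Mcl-1 plus Noxa peptide wells and 100% = peptide-only wells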
Mcl1-Bid inh: Mcl-1/Bid interaction inhibition; TR-FRET Mcl-1/Bid-Dy647 peptide binding, 1536-well; 220,000 tested, 0.97% active; AID 1021; inhibition, % at 21.7 µM;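 active = compounds that cut the binding signal by more than half at the single screening dose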;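 note: His-tagged Mcl-1 with europium anti-His antibody binding Bid BH3 peptide; 0% = Mcl-1 plus peptide wells and 100% = peptide-only wells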
RBBP9 inh: blocks human serine hydrolase RBBP9 | recombinant RBBP9, FP-Rh probe fluorescence polarization | 220,000 tested, 0.2% active | inhibition, % at 7.94 µM | O75884;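 active = inhibition above the campaign mean of all tested compounds plus 3 SD, cut at about 14% in these data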;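 note: plate controls were DMSO wells with RBBP9 for no effect and wells lacking RBBP9 protein for full effect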
Target sequence (O75884 whole entry, looked up): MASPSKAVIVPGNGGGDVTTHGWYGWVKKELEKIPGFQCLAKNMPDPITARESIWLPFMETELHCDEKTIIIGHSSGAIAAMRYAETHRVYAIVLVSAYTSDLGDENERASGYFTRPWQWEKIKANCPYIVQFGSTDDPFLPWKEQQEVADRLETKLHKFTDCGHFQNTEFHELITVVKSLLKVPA
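Measured by – fluorescence polarization · Test system – RBBP9 protein · Input – 2.5 µM RBBP9 dispensing solution, before mixing · Measure – percent inhibition from mP, scaled between DMSO and no-protein wells · Benchmarks – DMSO-treated enzyme wells and wells lacking RBBP9 · Times – preincubation 30 min plus labeling 45 min at 25 °C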
EBV gp42 inh: blocks Epstein-Barr virus glycoprotein 42 binding; Q1HVG2; Fluorescence polarization binding assay, mP read-out; inhibition, % (tested at 21.74 µM); 220,000 tested, 0.42% active; AID 1085; in the data active = inhibition above about 50%
Target sequence (Q1HVG2 whole entry, looked up): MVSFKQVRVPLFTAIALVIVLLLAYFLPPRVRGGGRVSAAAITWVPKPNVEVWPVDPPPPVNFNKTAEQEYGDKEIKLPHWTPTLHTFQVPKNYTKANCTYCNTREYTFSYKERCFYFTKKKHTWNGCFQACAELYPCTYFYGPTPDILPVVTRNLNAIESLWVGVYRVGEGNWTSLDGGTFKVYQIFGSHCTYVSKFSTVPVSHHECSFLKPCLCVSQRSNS
Mcl-1 Bim block: inhibitors of Bim-Mcl-1 interaction, human. Q07820. Bead-based flow cytometry, Bim peptide-Mcl-1 binding. inhibition, % at 10 µM. 190,000 tested, 0.1% active. AID 1009; in the data active = inhibition above about 40%;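 note: 0% = no compound tracer wells and 100% = peptide blocker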
An asterisk follows results filed as active; . = no result given.

SMILES	MCL1 BIM primary	Mcl1 Noxa PPI	Mcl1-Bid inh	RBBP9 inh	EBV gp42 inh	Mcl-1 Bim block
CCN(CC)CCC#CC(O)(c1ccccc1)C1CCCCC1 (configuration not stated)	-1	-7	2	-8	-1	0
CC1(C)CC(NS(=O)(=O)c2ccc(F)cc2)CC(C)(C)N1	-3	.	.	.	.	.
CCc1nnc(NS(=O)(=O)c2ccc(NC(=S)NC(=O)/C=C/c3ccccc3)cc2)s1	13	58*	-31	0	-5	-19
CCOc1c(C(N)=O)c(-c2ccccc2)c2c(=O)[nH]c3ccccc3n12	7	3	99*	6	-11	-7
O=C(CCN1CCN(c2ccccc2)CC1)N/N=C/c1ccc(O)c(O)c1O	.	77*	-84	10	58*	9
Cn1c(C2CCCCC2)nc2c1c(=O)[nH]c(=O)n2Cc1ccccc1	-1	9	-40	-2	-2	-2
O=C(O)c1ccc(-c2ccc(/C=C3\NC(=O)N(Cc4ccc(Cl)cc4)C3=O)o2)cc1	.	61*	-33	-7	7	.
c1ccc(-c2csc(Nc3ncccn3)n2)cc1	3	3	-34	-3	-25	-5
CCOC(=O)C1=C(Cc2ccc(F)cc2)C(=O)c2ccccc2C1=O	41*	46	-4	-4	0	0
O=C(CC(c1ccccc1)c1ccccc1O)NCc1ccccc1Cl (configuration not stated)	0	23	-11	-5	13	-3
CC(=O)Nc1nc(-c2ccc([N+](=O)[O-])cc2)cs1	5	22	-2	-8	0	-21
COc1ccc(C(=O)Nc2cccc(-c3cc4ccccc4oc3=O)c2)cc1[N+](=O)[O-]	10	56*	87*	0	58*	-1
COC(=O)c1ccc(N)cc1O	5	4	-30	1	6	5
CCO[C@H]1OC(C(N)=O)=C[C@@H](c2ccccc2)[C@@H]1CCCO	2	-15	51*	0	-13	-1
COc1ccc(/C=C2/C(=O)N(c3nc4ccccc4s3)N=C2CSc2ccc(Cl)cc2)cc1	-3	91*	51*	-1	-15	1
CCN(CC)C(=O)/C(=C\c1ccc(Br)cc1)NC(=O)c1ccccc1OC	9	2	-20	-1	61*	-2
Cc1cccc(N2CC(C(=O)Nc3ccc4c(c3)OCCO4)CC2=O)c1C (configuration not stated)	7	.	.	.	.	.
COc1ccc(CN2CCN(c3ccccn3)CC2)c(OC)c1	5	24	56*	-3	-27	0
O=C(O)c1cccc(NC(=S)N/N=C/c2ccccc2OCc2ccc(Br)cc2)c1	25	52*	-37	-11	-17	-4
Cc1c(C(=O)N/N=C/c2cccnc2)nnn1-c1nonc1N	-3	.	.	.	.	.
Cc1cc2nc3c(=O)[nH]c(=O)[nH]c3nc2c([N+](=O)[O-])c1N	.	71*	-46	1	150*	14
Cc1cc(NC2CCCCC2)nc(-c2ccccc2O)n1	5	28	52*	-8	-2	-3
Cc1ccc(-c2nc3c(c(=O)[nH]c(=O)n3Cc3ccccc3)n2C)s1	-4	15	65*	-12	-47	.
Nc1ccc(Br)c2c1C(=O)c1ccccc1C2=O	40*	36	-5	-5	17	1
CSc1ccc(NC(=O)NCCCN2CCN(c3ccccc3F)CC2)cc1	-6	58*	-48	-7	-20	0
SMILES	MCL1 BIM primary	Mcl1 Noxa PPI	Mcl1-Bid inh	RBBP9 inh	EBV gp42 inh	Mcl-1 Bim block
O=C(/C(=C(\[O-])c1ccccc1)[n+]1ccc2ccccc2c1)c1ccccc1	-11	28	-18	-2	74*	-1
CCc1cc2cc(C)cc(C)c2[nH]c1=S	2	60*	26	-1	-50	0
CCc1nc(Nc2ccccc2)c2oc3ccccc3c2n1	10	32	39	-11	-1	-6
COc1ccc(-n2ccnc(SCC(=O)NCc3ccc(C)cc3)c2=O)cc1Cl	10	.	.	.	.	.
NNC(=O)COc1ccccc1F	-8	9	3	-3	-13	47*
O=C(CCN1C(=O)/C(=C/c2cccc(Br)c2)SC1=S)Nc1cccnc1	8	27	-18	-8	-1	-1
Cn1cc(Br)c(NC(=O)/C=C/C(=O)O)n1	-1	67*	18	-3	-24	.
CC(=O)c1ccc2c(c1)C1C=CCC1C(C(=O)O)N2 (configuration not stated)	.	74*	-47	11	-5	3
CCCCn1c(NC(=O)c2ccccc2)c(C#N)c2nc3ccccc3nc21	.	67*	85*	-6	2	2
CCC(C)NC(=O)c1ccc(CSCc2cccc(F)c2)o1 (configuration not stated)	7	15	-48	5	110*	-3
Cc1ccc(Nc2nnc(SC/C(O)=C(\C#N)c3nc4ccccc4[nH]3)s2)c(C)c1	1	70*	-15	2	26	-1
Cc1cc(C(=O)OCC(=O)NC(C)C)c2ccccc2n1	5	8	-9	-10	-8	.
O=C(NC1CCCCC1)C1CCC(=O)N(Cc2cccc(C(F)(F)F)c2)C1 (configuration not stated)	-1	.	.	.	.	.
CCOC(=O)N1CC=C2C(C#N)=C(N)C(C#N)(C#N)[C@H](c3ccc(OC(C)C)c(OCC)c3)[C@H]2C1	-7	9	-50	0	3	-1
CCOc1ccc(C(=O)OCC(=O)NC2CCCCCCC2)cc1	-3	.	.	.	.	.
CCOc1ccc(C(=O)NC(=S)Nc2cccnc2)cc1[N+](=O)[O-]	3	13	-8	0	-10	-1
C=CCN1C(=O)/C(=C2/Sc3ccccc3N2CC)SC1=S	4	.	.	.	.	.
CCc1nc2oc3ccccc3c(=O)c2c(=O)n1-c1ccc(C)cc1	20	54*	-19	-10	15	.
NC(=O)CSc1nc2scc(-c3ccco3)c2c(=O)n1-c1ccccc1	20	55*	6	-12	-4	0
Cc1ccc2c(c1)c1c(n2CC(O)Cn2nc(C)c(Br)c2C)C(=O)CCC1 (configuration not stated)	-4	9	-8	-6	-9	3
CC(NC(=O)C1CC1)C(c1cccs1)N1CCN(c2ccccc2)CC1 (configuration not stated)	8	23	-16	-8	8	-4
CCN(CC)c1ccc(NC(=O)Nc2cccc(C(C)=O)c2)cc1	6	86*	-76	-6	-4	0
CCN1C(=O)[C@H]2[C@@H](c3ccc(-c4ccc(C(C)=O)cc4)c(OC)c3)N[C@@](Cc3ccccc3)(C(=O)OC)[C@H]2C1=O	11	.	.	.	.	.
